According to ChEMBL document CHEMBL3763021 (Eur J Med Chem, 2016):
pIC50: −log10 of the molar value.

Key:
LS174T [1] = experiment: Antitumor activity against human LS174T cells xenografted in BALB/C mouse assessed as tumor weight inhibition at 75 mg/kg, bid administered for 10 days measured twice per week; format: functional; settings: 240 h, read-out: TGI
Procedure, shortened: (§1)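 Male BALB/c nude mice, 18–20 g, kept under SPF conditions. LS-174T cells at 2.5×10^7 cells/mL were injected s.c. into the right flank, and tumors were grown to about 100 mm3. Mice were randomized, n=6 treated and n=9 vehicle. Oral dosing ran qd or bid for 10 days; vehicle controls got the same volume of solvent. Tumor volume = length×width²/2, measured twice weekly. IR = (control − treated)/control for tumor weight or volume at day 10.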

[2] = Inhibition of Sonic-induced hedgehog signalling in mouse NIH3T3 cells after 48 hrs by Gli-luciferase reporter assay; format: cell-based; settings: NIH3T3, 48 h
Procedure, shortened: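 NIH3T3 cells stably carrying a Gli-luciferase reporter were kept in DMEM with 10% FBS and 1 µg/mL puromycin, then seeded at 2×10^4 cells/well overnight at 37 °C. Compounds at 0.05–300 nM (8 concentrations) were added in medium with 0.5% FBS and 0.7 µg/mL Sonic Hh agonist, n=4 wells, for 48 h. Readout was the Firefly/Renilla luciferase ratio in lysates.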

[3] = Cmax in Sprague-Dawley rat at 1 mg/kg, iv by LC/MS/MS analysis; format: ADME, organism-based; set-up: dose 1 mg/kg, route intravenous; settings: in vivo
Procedure, shortened: (§2)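 Male SD rats, 180–240 g, 3 per compound; single dose of 1 mg/kg iv or 5 mg/kg po, dosing volume 5 mL/kg. Blood was sampled from 2 min to 24 h and centrifuged at 4 °C. Plasma underwent protein precipitation, then LC/MS/MS in SRM mode with an internal standard. Parameters were derived by noncompartmental analysis.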

[4] = Cmax in Sprague-Dawley rat at 5 mg/kg, po by LC/MS/MS analysis; format: ADME, organism-based; set-up: dose 5 mg/kg, route oral; settings: in vivo; procedure, shortened: as §2
[5] = AUC (0 to t) in Sprague-Dawley rat at 1 mg/kg, iv by LC/MS/MS analysis; format: ADME, organism-based; settings: in vivo
Procedure, shortened: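 Male SD rats, 3 per compound, 180–240 g, single iv dose at 1 mg/kg, dosing volume 5 mL/kg. Blood sampled at 2, 5, 15, 30 min and 1, 2, 4, 6, 8, 10, 24 h, then centrifuged at 4 °C. Plasma protein-precipitated and analysed by LC/MS/MS in SRM mode with internal standard. AUC(0-t) obtained by noncompartmental analysis.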

[6] = AUC (0 to t) in Sprague-Dawley rat at 5 mg/kg, po by LC/MS/MS analysis; format: ADME, organism-based; settings: in vivo; procedure, shortened: as §2
[7] = Apparent volume of distribution in Sprague-Dawley rat at 1 mg/kg, iv by LC/MS/MS analysis; settings: in vivo
Rattus norvegicus = experiment: Apparent volume of distribution in Sprague-Dawley rat at 5 mg/kg, po by LC/MS/MS analysis; settings: in vivo
[8] = Clearance in Sprague-Dawley rat at 1 mg/kg, iv by LC/MS/MS analysis; format: ADME, organism-based; settings: in vivo; procedure, shortened: as §2
[9] = Clearance in Sprague-Dawley rat at 5 mg/kg, po by LC/MS/MS analysis; format: ADME, organism-based; settings: in vivo; procedure, shortened: as §2
[10] = Mean resident time (0 to t) in Sprague-Dawley rat at 1 mg/kg, iv by LC/MS/MS analysis; format: ADME, organism-based; settings: in vivo; procedure, shortened: as §2
[11] = Mean resident time (0 to t) in Sprague-Dawley rat at 5 mg/kg, po by LC/MS/MS analysis; format: ADME, organism-based; settings: in vivo; procedure, shortened: as §2
[12] = Half life in Sprague-Dawley rat at 1 mg/kg, iv by LC/MS/MS analysis; format: ADME, organism-based; settings: in vivo; procedure, shortened: as §2
[13] = Half life in Sprague-Dawley rat at 5 mg/kg, po by LC/MS/MS analysis; format: ADME, organism-based; settings: in vivo; procedure, shortened: as §2
[14] = Oral bioavailability in Sprague-Dawley rat at 5 mg/kg; format: ADME, organism-based; settings: in vivo; procedure, shortened: as §2
LS174T [15] = experiment: Antiproliferative activity against human LS174T cells after 72 hrs by CellTiter-Glo luminescent cell viability assay; format: functional, cell-based
Procedure, shortened: (§3)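 Cells were grown in DMEM with 10% FBS, seeded at a density suited to each line, and left 24 h at 37 °C. Compounds were prepared in DMSO, diluted in medium over a concentration series starting at 100 µM, and applied for 72 h. CellTiter-Glo reagent was added for 30 min at room temperature before reading luminescence. IC50 came from four-parameter curve fitting.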

[16] = Antiproliferative activity against human PC3 cells after 72 hrs by CellTiter-Glo luminescent cell viability assay; format: functional, cell-based; settings: PC-3, 72 h; procedure, shortened: as §3
[17] = Antiproliferative activity against human BxPC3 cells after 72 hrs by CellTiter-Glo luminescent cell viability assay; format: functional, cell-based; settings: BXPC-3, 72 h; procedure, shortened: as §3
LS174T [18] = experiment: Antitumor activity against human LS174T cells xenografted in BALB/C mouse assessed as tumor weight inhibition at 18.75 mg/kg, bid administered for 10 days measured twice per week; format: functional; settings: 240 h, read-out: TGI; procedure, shortened: as §1
LS174T [19] = experiment: Antitumor activity against human LS174T cells xenografted in BALB/C mouse assessed as tumor weight inhibition at 37.5 mg/kg, bid administered for 10 days measured twice per week; format: functional; settings: 240 h, read-out: TGI; procedure, shortened: as §1
Mus musculus [20] = experiment: Toxicity in BALB/C mouse xenografted with human LS174T cells assessed as mortality at 18.75 to 75 mg/kg, bid administered for 10 days; format: organism-based; settings: in vivo, 240 h
Procedure, shortened: (§4)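 Male BALB/C nude mice (18–20 g) kept under SPF conditions. LS-174T cells at 2.5×10^7 cells/mL injected subcutaneously into the right flank. Once tumors reached about 100 mm3, mice were randomized to groups of 6 (vehicle group n = 9) and dosed orally once or twice daily for 10 days. Controls received solvent. Body weight and tumor volume were measured twice weekly and deaths recorded.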

Mus musculus [21] = experiment: Toxicity in BALB/C mouse xenografted with human LS174T cells assessed as loss of body weight at 18.75 to 75 mg/kg, bid administered for 10 days measured twice per week; format: organism-based; settings: in vivo, 240 h; procedure, shortened: as §4
LS174T [22] = experiment: Antitumor activity against human LS174T cells xenografted in BALB/C mouse assessed as tumor volume inhibition at 75 mg/kg, bid administered for 10 days measured twice per week; settings: 240 h, read-out: TGI
LS174T [23] = experiment: Antitumor activity against human LS174T cells xenografted in BALB/C mouse assessed as tumor volume inhibition at 18.75 mg/kg, bid administered for 10 days measured twice per week; format: functional; settings: 240 h, read-out: TGI; procedure, shortened: as §1
LS174T [24] = experiment: Antitumor activity against human LS174T cells xenografted in BALB/C mouse assessed as tumor volume inhibition at 37.5 mg/kg, bid administered for 10 days measured twice per week; format: functional; settings: 240 h, read-out: TGI; procedure, shortened: as §1
LS174T [25] = experiment: Potency index, ratio of GDC-0449 IC50 to compound IC50 for human LS174T cells; format: functional
PC-3 = experiment: Potency index, ratio of GDC-0449 IC50 to compound IC50 for human PC3 cells; format: functional
BXPC-3 = experiment: Potency index, ratio of GDC-0449 IC50 to compound IC50 for human BxPC3 cells; format: functional

Question: Which inhibition in vivo at 75 mg/kg (LS174T [1]) does the source give for Cc1ccc(CN2CCOCC2)cc1NC(=O)c1ccc(Nc2ncc(F)c(-c3ccc(OC(F)(F)F)cc3)n2)cc1 here?
Answer: 14.4%

Question: What about the pIC50 [2] of the same molecule?
Answer: 8.99

Question: What about the Cmax [3] of the same molecule?
Answer: 1010 ng/mL

Question: What about the Cmax [4] of the same molecule?
Answer: 494 ng/mL

Question: What about the AUC(0-t) [5] of the same molecule?
Answer: 2030 ng·h/mL

Question: And the AUC(0-t) [6]?
Answer: 4720 ng·h/mL

Question: And the Vd [7]?
Answer: 4.67 L/kg

Question: What about the “Vd(app)” value (Rattus norvegicus) of the same molecule?
Answer: 12.03324 L/kg

Question: And the clearance [8]?
Answer: 7.75 mL/min/kg

Question: And the CL/F [9]?
Answer: 15.5 mL/min/kg

Question: What about the MRT last [10] of the same molecule?
Answer: 4.85 h

Question: And the MRT last [11]?
Answer: 7.42 h

Question: And the half-life [12]?
Answer: 6.98 h

Question: And the half-life [13]?
Answer: 9.08 h

Question: And the bioavailability [14]?
Answer: 37.2%

Question: What about the pIC50 (LS174T [15]) of the same molecule?
Answer: 5.04

Question: And the pIC50 [16]?
Answer: 4.94

Question: And the pIC50 [17]?
Answer: 4.84

Question: What about the inhibition in vivo at 18.75 mg/kg (LS174T [18]) of the same molecule?
Answer: 18.4%

Question: What about the inhibition in vivo at 37.5 mg/kg (LS174T [19]) of the same molecule?
Answer: 17.3%

Question: And the Activity (Mus musculus [20])?
Answer: Non-toxic

Question: And the Activity (Mus musculus [21])?
Answer: Non-toxic

Question: What about the inhibition in vivo at 75 mg/kg (LS174T [22]) of the same molecule?
Answer: 33.1%

Question: What about the inhibition in vivo at 18.75 mg/kg (LS174T [23]) of the same molecule?
Answer: 34%

Question: What about the inhibition in vivo at 37.5 mg/kg (LS174T [24]) of the same molecule?
Answer: 34.9%

Question: What about the Ratio IC50 (LS174T [25]) of the same molecule?
Answer: 5

Question: And the Ratio IC50 (PC-3)?
Answer: 5.8

Question: And the “Ratio IC50” value (BXPC-3)?
Answer: 3
